Values after ≈ are worked out from the molar mass of the structure shown.
Tests used:
Assay type in all cases: functional
Haemophilus influenzae [1] = test: Antimicrobial activity against drug-susceptible Haemophilus influenzae 4 after 20 hrs by agar dilution method; details: Haemophilus influenzae, 20 h; read-out: MIC
Outline: (§1)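 Streptococci, H. influenzae and M. catarrhalis were precultured on blood agar plates. Suspensions of about 10⁶ CFU/ml were inoculated onto sensitivity disk agar supplemented with 5% horse blood and incubated at 37 °C for 20 h. MIC was read as the lowest drug concentration with no visible growth.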

Streptococcus pneumoniae [2] = test: Antimicrobial activity against drug-susceptible Streptococcus pneumoniae DP1 Type1 after 20 hrs by agar dilution method; details: Streptococcus pneumoniae, 20 h; read-out: MIC; outline: as §1
Streptococcus pyogenes [3] = test: Antimicrobial activity against drug-susceptible Streptococcus pyogenes 1 after 20 hrs by agar dilution method; outline: as §1
Staphylococcus aureus [4] = test: Antimicrobial activity against drug-susceptible Staphylococcus aureus 209P JC-1 after 20 hrs by agar dilution method; details: Staphylococcus aureus, 209P, 20 h; read-out: MIC
Outline: (§2)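 Agar dilution MIC. S. aureus seed culture was grown in sensitivity test broth. Cell suspension (about 10⁶ CFU/ml) was inoculated onto sensitivity disk agar with 5% horse blood and incubated at 37 °C for 20 h. MIC was the lowest drug concentration that prevented visible growth.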

Streptococcus pneumoniae [5] = test: Antimicrobial activity against drug-susceptible Streptococcus pneumoniae 2 after 20 hrs by agar dilution method; details: Streptococcus pneumoniae, 20 h; read-out: MIC; outline: as §1
Haemophilus influenzae [6] = test: Antimicrobial activity against drug-susceptible Haemophilus influenzae 2 after 20 hrs by agar dilution method; details: Haemophilus influenzae, 20 h; read-out: MIC; outline: as §1
Moraxella catarrhalis [7] = test: Antimicrobial activity against drug-susceptible Moraxella catarrhalis 1 after 20 hrs by agar dilution method; details: Moraxella catarrhalis, 20 h; read-out: MIC; outline: as §1
Staphylococcus aureus [8] = test: Antimicrobial activity against drug-susceptible Staphylococcus aureus 3 after 20 hrs by agar dilution method; details: Staphylococcus aureus, 20 h; read-out: MIC; outline: as §2
Streptococcus pneumoniae [9] = test: Antimicrobial activity against Streptococcus pneumoniae 5 constitutively expressing ermB/mefA after 20 hrs by agar dilution method; details: Streptococcus pneumoniae, 20 h; read-out: MIC; outline: as §1
Streptococcus pneumoniae [10] = test: Antimicrobial activity against Streptococcus pneumoniae 10 expressing mefA after 20 hrs by agar dilution method; details: Streptococcus pneumoniae, 20 h; read-out: MIC; outline: as §1
Streptococcus pneumoniae [11] = test: Antimicrobial activity against Streptococcus pneumoniae 7 expressing inducible ermB after 20 hrs by agar dilution method; outline: as §1
Staphylococcus aureus [12] = test: Antimicrobial activity against Staphylococcus aureus 5 expressing inducible ermB after 20 hrs by agar dilution method; details: Staphylococcus aureus, 20 h; read-out: MIC; outline: as §2
Staphylococcus aureus [13] = test: Antimicrobial activity against Staphylococcus aureus 6 expressing inducible ermB after 20 hrs by agar dilution method; outline: as §2
Streptococcus pneumoniae [14] = test: Antimicrobial activity against Streptococcus pneumoniae 8 expressing inducible ermB after 20 hrs by agar dilution method; outline: as §1
Moraxella catarrhalis [15] = test: Antimicrobial activity against drug-susceptible Moraxella catarrhalis 2 after 20 hrs by agar dilution method; details: Moraxella catarrhalis, 20 h; read-out: MIC; outline: as §1
Staphylococcus aureus [16] = test: Antimicrobial activity against Staphylococcus aureus 4 constitutively expressing ermA after 20 hrs by agar dilution method; outline: as §2
Staphylococcus aureus [17] = test: Antimicrobial activity against drug-susceptible Staphylococcus aureus 2 after 20 hrs by agar dilution method; details: Staphylococcus aureus, 20 h; read-out: MIC; outline: as §2
Haemophilus influenzae [18] = test: Antimicrobial activity against drug-susceptible Haemophilus influenzae 1 after 20 hrs by agar dilution method; details: Haemophilus influenzae, 20 h; read-out: MIC; outline: as §1
Streptococcus pneumoniae [19] = test: Antimicrobial activity against drug-susceptible Streptococcus pneumoniae 3 after 20 hrs by agar dilution method; details: Streptococcus pneumoniae, 20 h; read-out: MIC; outline: as §1
Haemophilus influenzae [20] = test: Antimicrobial activity against drug-susceptible Haemophilus influenzae 3 after 20 hrs by agar dilution method; details: Haemophilus influenzae, 20 h; read-out: MIC; outline: as §1
Streptococcus pneumoniae [21] = test: Antimicrobial activity against Streptococcus pneumoniae 4 constitutively expressing ermB after 20 hrs by agar dilution method; details: Streptococcus pneumoniae, 20 h; read-out: MIC; outline: as §1
Streptococcus pyogenes [22] = test: Antimicrobial activity against Streptococcus pyogenes 2 constitutively expressing ermB after 20 hrs by agar dilution method; outline: as §1
Streptococcus pneumoniae [23] = test: Antimicrobial activity against Streptococcus pneumoniae 9 expressing mefA after 20 hrs by agar dilution method; details: Streptococcus pneumoniae, 20 h; read-out: MIC; outline: as §1
Streptococcus pneumoniae [24] = test: Antimicrobial activity against Streptococcus pneumoniae 6 constitutively expressing ermB after 20 hrs by agar dilution method; details: Streptococcus pneumoniae, 20 h; read-out: MIC; outline: as §1
Streptococcus pyogenes [25] = test: Antimicrobial activity against Streptococcus pyogenes 3 expressing mefA after 20 hrs by agar dilution method; details: Streptococcus pyogenes, 20 h; read-out: MIC; outline: as §1
[26] = Streptococcus pyogenes, 20 h, read-out: MIC
[27] = Streptococcus pneumoniae, 20 h, read-out: MIC

Row | MIC (Haemophilus influenzae [1]) | MIC (Streptococcus pneumoniae [2]) | MIC (Staphylococcus aureus [4]) | MIC (Streptococcus pneumoniae [5]) | MIC (Moraxella catarrhalis [7]) | MIC (Staphylococcus aureus [8]) | MIC (Streptococcus pneumoniae [9]) | MIC (Streptococcus pneumoniae [10]) | MIC (Staphylococcus aureus [12]) | MIC (Staphylococcus aureus [13]) | MIC (Moraxella catarrhalis [15]) | MIC (Staphylococcus aureus [16]) | MIC (Staphylococcus aureus [17]) | MIC (Haemophilus influenzae [18]) | MIC (Streptococcus pneumoniae [19]) | MIC (Haemophilus influenzae [20]) | MIC (Streptococcus pneumoniae [21]) | MIC (Streptococcus pyogenes [22]) | MIC (Streptococcus pneumoniae [23]) | MIC (Streptococcus pneumoniae [24]) | Structure (SMILES) | other results
1 | 16 mg/L (≈ 17.1 µM) | 0.015 mg/L (≈ 0.016 µM) | 0.5 mg/L (≈ 0.534 µM) | 0.03 mg/L (≈ 0.032 µM) | 1 mg/L (≈ 1.07 µM) | 0.25 mg/L (≈ 0.267 µM) | > 128 mg/L | 0.03 mg/L (≈ 0.032 µM) | 0.25 mg/L (≈ 0.267 µM) | 0.5 mg/L (≈ 0.534 µM) | 1 mg/L (≈ 1.07 µM) | > 128 mg/L | 1 mg/L (≈ 1.07 µM) | 32 mg/L (≈ 34.2 µM) | 0.03 mg/L (≈ 0.032 µM) | 8 mg/L (≈ 8.55 µM) | > 128 mg/L | > 128 mg/L | 0.03 mg/L (≈ 0.032 µM) | > 128 mg/L | CCOC(=O)[C@H]1[C@H](C)O[C@@H](O[C@H]2[C@H](N(C)C)[C@@H](O)[C@H](O[C@H]3[C@@H](CC=O)C[C@@H](C)[C@@H](O)CN(C)CCC[C@H](C/C=C/c4cccnc4)OC(=O)C[C@@H](OC(=O)CC)[C@@H]3OC)O[C@@H]2C)C[C@@]1(C)O | MIC (Streptococcus pyogenes [3]; [26]): 0.06 mg/L (≈ 0.0641 µM); MIC (Haemophilus influenzae [6]): 2 mg/L (≈ 2.14 µM); MIC (Streptococcus pneumoniae [11]; [27]): 32 mg/L (≈ 34.2 µM); MIC (Streptococcus pneumoniae [14]; [27]): 32 mg/L (≈ 34.2 µM); MIC (Streptococcus pyogenes [25]): 0.5 mg/L (≈ 0.534 µM)
2 | 8 mg/L (≈ 8.11 µM) | 0.015 mg/L (≈ 0.0152 µM) | 0.25 mg/L (≈ 0.253 µM) | 0.03 mg/L (≈ 0.0304 µM) | 1 mg/L (≈ 1.01 µM) | 0.25 mg/L (≈ 0.253 µM) | > 128 mg/L | 0.03 mg/L (≈ 0.0304 µM) | 0.25 mg/L (≈ 0.253 µM) | 0.25 mg/L (≈ 0.253 µM) | 1 mg/L (≈ 1.01 µM) | > 128 mg/L | 0.5 mg/L (≈ 0.507 µM) | 32 mg/L (≈ 32.4 µM) | 0.015 mg/L (≈ 0.0152 µM) | 8 mg/L (≈ 8.11 µM) | > 128 mg/L | > 128 mg/L | 0.03 mg/L (≈ 0.0304 µM) | > 128 mg/L | CCOC(=O)[C@H]1[C@H](C)O[C@@H](O[C@H]2[C@H](N(C)C)[C@@H](O)[C@H](O[C@H]3[C@@H](CC=O)C[C@@H](C)[C@@H](O)CN(C)CCC[C@H](C/C=C/c4ccc5ncccc5c4)OC(=O)C[C@@H](OC(=O)CC)[C@@H]3OC)O[C@@H]2C)C[C@@]1(C)O | MIC (Streptococcus pyogenes [3]; [26]): 0.06 mg/L (≈ 0.0608 µM); MIC (Haemophilus influenzae [6]): 4 mg/L (≈ 4.06 µM); MIC (Streptococcus pneumoniae [11]; [27]): 8 mg/L (≈ 8.11 µM); MIC (Streptococcus pneumoniae [14]; [27]): 8 mg/L (≈ 8.11 µM); MIC (Streptococcus pyogenes [25]): 0.25 mg/L (≈ 0.253 µM)
3 | 8 mg/L (≈ 8.11 µM) | 0.015 mg/L (≈ 0.0152 µM) | 0.5 mg/L (≈ 0.507 µM) | 0.03 mg/L (≈ 0.0304 µM) | 1 mg/L (≈ 1.01 µM) | 0.25 mg/L (≈ 0.253 µM) | 128 mg/L (≈ 130 µM) | 0.03 mg/L (≈ 0.0304 µM) | 0.25 mg/L (≈ 0.253 µM) | 0.5 mg/L (≈ 0.507 µM) | 1 mg/L (≈ 1.01 µM) | > 128 mg/L | 1 mg/L (≈ 1.01 µM) | 32 mg/L (≈ 32.4 µM) | 0.03 mg/L (≈ 0.0304 µM) | 8 mg/L (≈ 8.11 µM) | 128 mg/L (≈ 130 µM) | > 128 mg/L | 0.06 mg/L (≈ 0.0608 µM) | 128 mg/L (≈ 130 µM) | CCOC(=O)[C@H]1[C@H](C)O[C@@H](O[C@H]2[C@H](N(C)C)[C@@H](O)[C@H](O[C@H]3[C@@H](CC=O)C[C@@H](C)[C@@H](O)CN(C)CCC[C@H](C/C=C/c4cnc5ccccc5c4)OC(=O)C[C@@H](OC(=O)CC)[C@@H]3OC)O[C@@H]2C)C[C@@]1(C)O | MIC (Streptococcus pyogenes [3]; [26]): 0.06 mg/L (≈ 0.0608 µM); MIC (Haemophilus influenzae [6]): 2 mg/L (≈ 2.03 µM); MIC (Streptococcus pneumoniae [11]; [27]): 8 mg/L (≈ 8.11 µM); MIC (Streptococcus pneumoniae [14]; [27]): 8 mg/L (≈ 8.11 µM); MIC (Streptococcus pyogenes [25]): 0.5 mg/L (≈ 0.507 µM)
4 | 8 mg/L (≈ 8.11 µM) | 0.015 mg/L (≈ 0.0152 µM) | 0.13 mg/L (≈ 0.132 µM) | 0.03 mg/L (≈ 0.0304 µM) | 1 mg/L (≈ 1.01 µM) | 0.13 mg/L (≈ 0.132 µM) | > 128 mg/L | 0.03 mg/L (≈ 0.0304 µM) | 0.13 mg/L (≈ 0.132 µM) | 0.25 mg/L (≈ 0.253 µM) | 1 mg/L (≈ 1.01 µM) | > 128 mg/L | 0.5 mg/L (≈ 0.507 µM) | 16 mg/L (≈ 16.2 µM) | 0.03 mg/L (≈ 0.0304 µM) | 8 mg/L (≈ 8.11 µM) | > 128 mg/L | > 128 mg/L | 0.03 mg/L (≈ 0.0304 µM) | > 128 mg/L | CCOC(=O)[C@H]1[C@H](C)O[C@@H](O[C@H]2[C@H](N(C)C)[C@@H](O)[C@H](O[C@H]3[C@@H](CC=O)C[C@@H](C)[C@@H](O)CN(C)CC(/C=C/Cc4ccnc5ccccc45)CCOC(=O)C[C@@H](OC(=O)CC)[C@@H]3OC)O[C@@H]2C)C[C@@]1(C)O (stereo in doubt; form 1) | MIC (Streptococcus pyogenes [3]): 0.03 mg/L (≈ 0.0304 µM); MIC (Streptococcus pneumoniae [11]): 8 mg/L (≈ 8.11 µM); MIC (Streptococcus pneumoniae [14]): 8 mg/L (≈ 8.11 µM); MIC (Streptococcus pyogenes [25]): 0.13 mg/L (≈ 0.132 µM)
